Data set [1] relates to BT-474. Nature of the data set: Cytotoxicity against human BT474 cells assessed as cell viability incubated fore 4 days by MTS assay. Format: functional. The settings on record: BT-474, 96 h. The procedure, abridged:
(§1)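 Cells seeded at low density in 96-well plates, dosed next day with 3-fold serial dilutions at 10 concentrations in duplicate. Incubated 4 days at 37C/5% CO2. Viability read by MTS reagent (1.5 h), absorbance at 490 nm. Four-parameter logistic fit. Reported as arithmetic mean GI50 (nM) with standard deviation over n individual runs, each run a duplicate readout.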
A general note: Formazan colour is commonly taken as a measure of viable cells.

The test system of data set [2] is NCI-N87. Kind of data set: Cytotoxicity against human NCI-N87 cells assessed as cell viability incubated fore 4 days by MTS assay. To be noted: NCI-N87, 96 h. Format: functional. The procedure, abridged:
as §1

Data set [3] deals with MDA-MB-361. Kind of data set: Cytotoxicity against human MDA-MB-361 cells assessed as cell viability incubated fore 4 days by MTS assay. It is filed as functional. The settings on record: MDA-MB-361, 96 h. The procedure, abridged:
as §1

A short description of data set [4]: Volume of distribution at steady state in Han Wistar rat at 20 ug/kg, iv by LC-MS/MS analysis. It is filed as ADME, organism-based. The settings on record: in vivo, 0.02 mg/kg, read-out: Vdss. The procedure, abridged: (§2)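 Male Wistar Han rats (n = 3), single IV dose of 20 µg/kg. Plasma levels by LC-MS/MS. Cmax, Tmax, AUCt (zero to last measurable concentration), systemic serum clearance, Vss and terminal t1/2 given as mean ± spread.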

The nature of data set [5]: Drug metabolism in human liver S9 fraction assessed as formation of glucuronide conjugates. Format: ADME, subcellular.
Data set [6] can be described thus: Fraction unbound in monkey plasma at 0.1 uM. Format: ADME, cell-free, Macaca mulatta. To be noted: rhesus monkey. The procedure, abridged: (§3)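 Plasma protein binding measured at 0.1 uM in monkey, rat and human plasma. Reported as fraction unbound.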
For data set [7], the system named is Hepatocyte. Kind of data set: Apparent intrinsic clearance in human liver hepatocytes at 1 uM. It is filed as ADME, cell-based. The procedure, abridged: (§4)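 Apparent intrinsic clearance measured at 1 μM substrate in human liver microsomes (μl/min/mg) and in human hepatocytes (μl/min/million cells).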
A short description of data set [8]: Drug metabolism in rat liver S9 fraction assessed as formation of glucuronide conjugates. Format: ADME, subcellular.
Data set [9] is described as follows: Drug metabolism in human liver S9 fraction assessed as formation of NADPH-dependent oxidative metabolites. It is filed as ADME, subcellular.
Data set [10] in a line: Fraction unbound in rat plasma at 0.1 uM. It is filed as ADME, cell-free. The procedure, abridged: as §3
Data set [11] in a line: Fraction unbound in human plasma at 0.1 uM. It is filed as ADME, cell-free. The procedure, abridged:
as §3

Data set [12] can be described thus: Tmax in Han Wistar rat at 20 ug/kg, iv by LC-MS/MS analysis. It is filed as ADME, organism-based. To be noted: in vivo, 0.02 mg/kg. The procedure, abridged: as §2
Data set [13] is described as follows: Drug metabolism in human liver S9 fraction assessed as formation of amide hydrolysis products. Format: ADME, subcellular.
Data set [14] in a line: Drug recovery in Han Wistar rat bile at 36 ug/kg, iv bolus dose. Format: ADME, organism-based. To be noted: 0.036 mg/kg, read-out: Drug recovery.
Data set [15] can be described thus: Drug metabolism in rat liver S9 fraction assessed as formation of NADPH-dependent oxidative metabolites. Format: ADME, subcellular.
The nature of data set [16]: Drug recovery in Han Wistar rat urine at 36 ug/kg, iv bolus dose. It is filed as ADME, organism-based. The settings on record: 0.036 mg/kg, read-out: Drug recovery. The procedure, abridged: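 Single IV bolus of 36 µg/kg. Fraction of dose recovered in urine (Wistar Han rats, n = 3) and in bile (Sprague-Dawley rats, n = 3).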
A short description of data set [17]: Drug metabolism in rat liver S9 fraction assessed as formation of amide hydrolysis products. Format: ADME, subcellular.
Data set [18] can be described thus: Clearance in Han Wistar rat at 20 ug/kg, iv by LC-MS/MS analysis. Format: ADME, organism-based. To be noted: in vivo, 0.02 mg/kg. The procedure, abridged:
as §2

A short description of data set [19]: Half life in Han Wistar rat at 20 ug/kg, iv by LC-MS/MS analysis. Format: ADME, organism-based. To be noted: in vivo, 0.02 mg/kg. The procedure, abridged: as §2
Data set [20] can be described thus: Drug metabolism in monkey liver S9 fraction assessed as formation of amide hydrolysis products. Format: ADME, subcellular, Macaca mulatta. To be noted: rhesus monkey.
Data set [21] concerns the target Cytochrome P450 3A4 (Homo sapiens, UniProt P08684). Kind of data set: Drug metabolism assessed as human recombinant CYP3A4-mediated hydroxylation occurring on N-terminus. The settings on record: recombinant enzyme. Format: ADME.
Data set [22] is described as follows: Cmax in Han Wistar rat at 20 ug/kg, iv by LC-MS/MS analysis. It is filed as ADME, organism-based. More on the design: dose 20 ug/kg, route intravenous. The settings on record: in vivo, 0.02 mg/kg. The procedure, abridged: as §2
The nature of data set [23]: Drug metabolism in monkey liver S9 fraction assessed as formation of glucuronide conjugates. The settings on record: rhesus monkey. Format: ADME, subcellular, Macaca mulatta.
The nature of data set [24]: Drug metabolism in monkey liver S9 fraction assessed as formation of NADPH-dependent oxidative metabolites. It is filed as ADME, subcellular, Macaca mulatta. To be noted: rhesus monkey.
Data set [25] in a line: Apparent intrinsic clearance in human liver microsomes at 1 uM. It is filed as ADME. The settings on record: read-out: CLH(app). The procedure, abridged: as §4
(In general: Liver microsomes are vesicles of endoplasmic reticulum, rich in cytochrome P450 enzymes.)

Data set [26] in a line: AUCt in Han Wistar rat at 20 ug/kg, iv by LC-MS/MS analysis. The settings on record: plasma, 0.02 mg/kg. Format: ADME, organism-based. The procedure, abridged: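 Male Wistar Han rats (n = 3) received a single IV dose of 20 µg/kg. Serum/plasma concentrations were measured by LC-MS/MS. AUCt was taken from time zero to the last measurable concentration. Values are reported as mean ±.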

Non-standard residues stand in square brackets, D forms with d. Residues, ends and D or L forms follow the SMILES beside them. *: point of attachment. Dolaproine = CO[C@@H]([C@@H]1CCCN1)[C@@H](C)C(=O)O; Dil = CC[C@H](C)[C@H](NC)[C@@H](CC(=O)O)OC; Doe = c1ccc(C[C@H](N*)c2nccs2)cc1; X1 = C[C@@H](N*)[C@@H](O)c1ccccc1; NMeV = CN[C@H](C(=O)O)C(C)C; NMeA = CN[C@@H](C)C(=O)O; NMeAib = CNC(C)(C)C(=O)O; Ac5c = NC1(C(=O)O)CCCC1; Aib = CC(C)(N)C(=O)O

Chain of Cytochrome P450 3A4 (P08684 whole entry): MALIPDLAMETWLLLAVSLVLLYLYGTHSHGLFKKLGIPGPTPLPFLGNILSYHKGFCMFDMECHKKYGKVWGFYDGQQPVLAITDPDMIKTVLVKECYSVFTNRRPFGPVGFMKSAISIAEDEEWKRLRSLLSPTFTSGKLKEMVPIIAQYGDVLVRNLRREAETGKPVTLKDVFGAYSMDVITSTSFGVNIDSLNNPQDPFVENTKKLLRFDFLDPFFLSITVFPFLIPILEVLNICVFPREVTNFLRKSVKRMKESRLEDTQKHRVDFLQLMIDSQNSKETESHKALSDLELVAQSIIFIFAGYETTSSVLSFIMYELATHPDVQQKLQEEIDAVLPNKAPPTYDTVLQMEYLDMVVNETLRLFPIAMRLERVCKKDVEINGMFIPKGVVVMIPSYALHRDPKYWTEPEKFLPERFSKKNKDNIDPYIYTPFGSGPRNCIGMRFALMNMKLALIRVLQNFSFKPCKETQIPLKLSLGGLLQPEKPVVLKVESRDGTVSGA

As a reminder, the GI50 is the concentration at which growth is held to half of that of the control. On to `CC[C@H](C)[C@@H]([C@@H](CC(=O)N1CCC[C@H]1[C@H](OC)[C@@H](C)C(=O)N[C@@H](Cc1ccccc1)c1nccs1)OC)N(C)C(=O)[C@@H](NC(=O)C(C)(C)NC)C(C)C` (H-[NMeAib]V[Dil][Dolaproine]-Doe), for which the GI50 in [1] is 45 pM; in data set [2], 120 pM; in [3] it was 76 pM.
The like results for `CC[C@H](C)[C@@H]([C@@H](CC(=O)N1CCC[C@H]1[C@H](OC)[C@@H](C)C(=O)N[C@@H](Cc1ccccc1)c1nccs1)OC)N(C)C(=O)[C@@H](NC(=O)[C@]1(C)CCCN1)C(C)C` were, in that order, 140 pM, 150 pM and 200 pM.
By fraction unbound is commonly meant the share of the substance not bound to proteins or other matrix. For orientation: Tmax means the time from dosing to the highest level. In general, clearance refers to the rate of elimination divided by the concentration. The term half-life denotes the time needed for the level to fall by half in the phase considered. As a reminder, the Cmax is the maximum level reached in the sampled fluid or tissue. The AUC(0-t) is exposure summed from dosing to a finite time, without extrapolation to infinity. Consider `CC[C@H](C)[C@@H]([C@@H](CC(=O)N1CCC[C@H]1[C@H](OC)[C@@H](C)C(=O)N[C@@H](Cc1ccccc1)c1nccs1)OC)N(C)C(=O)[C@@H](NC(=O)C(C)(C)N)C(C)C` (H-[Aib]V[Dil][Dolaproine]-Doe), for which the Vd in data set [4] was 14.7 L/kg. The Drug metabolism result is reported as “metabolite_notdetected” in data set [5]; “metabolite_notdetected” in data set [8]; “metabolite_detected” in [9]; “metabolite_notdetected” in data set [13]; “metabolite_detected” in [15]; “metabolite_notdetected” in data set [17]. Besides, the Drug metabolism entry in data set [20] is on record as “metabolite_notdetected”; in data set [21] it was “metabolite_detected”; in data set [23], “metabolite_notdetected”; in data set [24], “metabolite_detected”. The fraction unbound at 0.1 µM worked out at 0.24 in data set [6], 0.1 in [10] and 0.07 in data set [11]. In data set [7], the “CLH(app)” value stood at 21 µL/min/mg. In addition, the GI50 in [1] worked out at 260 pM; in [2] it was 270 pM; in data set [3], 190 pM. Moreover, in data set [12], the Tmax is 8.4 min. Moreover, the dose excreted in data set [14] came out at 4%; in data set [16], 8%. This compound also gave a clearance in data set [18] of 70 mL/min/kg. Further, the half-life in data set [19] was 5.85 h. In addition, the highest level in [22] (Cmax) was 19.4 ng/mL. Besides, in data set [25], the microsomal CLint at 1 µM amounted to 84 µL/min/mg. Besides, the area under the curve AUC(0-t) in [26] was 4.51 ng·h/mL.
For the compound `CC[C@H](C)[C@@H]([C@@H](CC(=O)N1CCC[C@H]1[C@H](OC)[C@@H](C)C(=O)N[C@H](C)[C@@H](O)c1ccccc1)OC)N(C)C(=O)[C@@H](NC(=O)[C@@H](NC)C(C)C)C(C)C` (H-[NMeV]V[Dil][Dolaproine]-X1), the “CLH(app)” value in data set [7] worked out at 3 µL/min/mg. Moreover, the GI50 in data set [1] turned out to be 220 pM; in [2], 540 pM; in data set [3] it was 490 pM. The microsomal CLint at 1 µM in [25] was determined as 24 µL/min/mg.
For `CC[C@H](C)[C@@H]([C@@H](CC(=O)N1CCC[C@H]1[C@H](OC)[C@@H](C)C(=O)N[C@@H](Cc1ccccc1)c1nccs1)OC)N(C)C(=O)[C@@H](NC(=O)[C@@]1(C)CCCN1)C(C)C`, the GI50 in data set [1] came to 110 pM; in data set [2], 360 pM; in [3], 210 pM.
The like results for `CC[C@H](C)[C@@H]([C@@H](CC(=O)N1CCC[C@H]1[C@H](OC)[C@@H](C)C(=O)N[C@@H](Cc1ccccc1)c1nccs1)OC)N(C)C(=O)[C@@H](NC(=O)[C@@H](N)C(C)C)C(C)C` (H-VV[Dil][Dolaproine]-Doe) were, in that order, 5300 pM, 10000 pM and 9000 pM.
For the compound `CC[C@H](C)[C@@H]([C@@H](CC(=O)N1CCC[C@H]1[C@H](OC)[C@@H](C)C(=O)N[C@@H](Cc1ccccc1)c1nccs1)OC)N(C)C(=O)[C@@H](NC(=O)[C@H](C)NC)C(C)C` (H-[NMeA]V[Dil][Dolaproine]-Doe), the GI50 in data set [1] came out at 230 pM; in [2], 420 pM; in data set [3], 250 pM.
For the compound `CC[C@H](C)[C@@H]([C@@H](CC(=O)N1CCC[C@H]1[C@H](OC)[C@@H](C)C(=O)N[C@@H](Cc1ccccc1)c1nccs1)OC)N(C)C(=O)[C@@H](NC(=O)C1(N)CCCC1)C(C)C` (H-[Ac5c]V[Dil][Dolaproine]-Doe), the values for the concentration for 50% growth inhibition (GI50) in [1], in data set [2] and in [3] were 280 pM, 330 pM and 350 pM, respectively.
Take `CC[C@H](C)[C@@H]([C@@H](CC(=O)N1CCC[C@H]1[C@H](OC)[C@@H](C)C(=O)N[C@@H](Cc1ccccc1)c1nccs1)OC)N(C)C(=O)[C@@H](NC(=O)[C@]1(C)CCCCN1)C(C)C`: the GI50 is 160 pM in [1], 250 pM in data set [2] and 200 pM in data set [3].
